In ChEMBL document CHEMBL4261538, “Synthesis and molecular docking studies of xanthone attached amino acids as potential antimicrobial and anti-inflammatory agents” (Medchemcomm, 2017):
In brackets after ≈: the same amount, converted by molar mass.

Key:
[1] = system: Staphylococcus aureus; experiment: Antibacterial activity against Staphylococcus aureus at 25 ug/ml incubated for 24 hrs by agar well diffusion method; type: functional; conditions: read-out: DIZ
Method in brief: (§1)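 Bacteria grown in nutrient broth at 37 °C for 24 h, then subcultured at room temperature. Compounds dissolved in DMSO at 5 mg mL⁻¹ and 5–20 µL added to 6 mm wells, giving 25, 50, 75, 100 µg per well. Gentamicin was the positive control and DMSO the negative control. Plates held at 37 °C for 24 h, then inhibition zone diameter (mm) measured. Values are means of three determinations.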

[2] = system: Staphylococcus aureus; experiment: Antibacterial activity against Staphylococcus aureus at 50 ug/ml incubated for 24 hrs by agar well diffusion method; type: functional; conditions: read-out: DIZ; method in brief: as §1
[3] = system: Staphylococcus aureus; experiment: Antibacterial activity against Staphylococcus aureus at 75 ug/ml incubated for 24 hrs by agar well diffusion method; type: functional; conditions: read-out: DIZ; method in brief: as §1
[4] = system: Staphylococcus aureus; experiment: Antibacterial activity against Staphylococcus aureus at 100 ug/ml incubated for 24 hrs by agar well diffusion method; type: functional; conditions: read-out: DIZ; method in brief: as §1
[5] = system: Bacillus subtilis; experiment: Antibacterial activity against Bacillus subtilis at 25 ug/ml incubated for 24 hrs by agar well diffusion method; type: functional; conditions: read-out: DIZ; method in brief: as §1
[6] = system: Bacillus subtilis; experiment: Antibacterial activity against Bacillus subtilis at 50 ug/ml incubated for 24 hrs by agar well diffusion method; type: functional; conditions: read-out: DIZ; method in brief: as §1
[7] = system: Bacillus subtilis; experiment: Antibacterial activity against Bacillus subtilis at 75 ug/ml incubated for 24 hrs by agar well diffusion method; type: functional; conditions: read-out: DIZ; method in brief: as §1
[8] = system: Bacillus subtilis; experiment: Antibacterial activity against Bacillus subtilis at 100 ug/ml incubated for 24 hrs by agar well diffusion method; type: functional; conditions: read-out: DIZ; method in brief: as §1
[9] = system: Escherichia coli; experiment: Antibacterial activity against Escherichia coli at 25 ug/ml incubated for 24 hrs by agar well diffusion method; type: functional; conditions: read-out: DIZ; method in brief: as §1
[10] = system: Escherichia coli; experiment: Antibacterial activity against Escherichia coli at 50 ug/ml incubated for 24 hrs by agar well diffusion method; type: functional; conditions: read-out: DIZ; method in brief: as §1
[11] = system: Escherichia coli; experiment: Antibacterial activity against Escherichia coli at 75 ug/ml incubated for 24 hrs by agar well diffusion method; type: functional; conditions: read-out: DIZ; method in brief: as §1
[12] = system: Escherichia coli; experiment: Antibacterial activity against Escherichia coli at 100 ug/ml incubated for 24 hrs by agar well diffusion method; type: functional; conditions: read-out: DIZ; method in brief: as §1
[13] = system: Klebsiella pneumoniae; experiment: Antibacterial activity against Klebsiella pneumoniae at 25 ug/ml incubated for 24 hrs by agar well diffusion method; type: functional; conditions: read-out: DIZ; method in brief: as §1
[14] = system: Klebsiella pneumoniae; experiment: Antibacterial activity against Klebsiella pneumoniae at 50 ug/ml incubated for 24 hrs by agar well diffusion method; type: functional; conditions: read-out: DIZ; method in brief: as §1
[15] = system: Klebsiella pneumoniae; experiment: Antibacterial activity against Klebsiella pneumoniae at 75 ug/ml incubated for 24 hrs by agar well diffusion method; type: functional; conditions: read-out: DIZ; method in brief: as §1
[16] = system: Klebsiella pneumoniae; experiment: Antibacterial activity against Klebsiella pneumoniae at 100 ug/ml incubated for 24 hrs by agar well diffusion method; type: functional; conditions: read-out: DIZ; method in brief: as §1
[17] = system: Aspergillus niger; experiment: Antifungal activity against Aspergillus niger at 25 ug/ml incubated for 48 hrs by agar well diffusion method; type: functional; conditions: read-out: DIZ
Method in brief: (§2)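 Compounds dissolved in DMSO at 5 mg mL⁻¹ and 5–20 µL added to 6 mm wells, giving 25, 50, 75, 100 µg per well. Bavistin was the positive control and DMSO the negative control. Plates incubated at 28 °C for 48 h, then inhibition zone diameter (mm) measured. Values are means of three determinations.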

[18] = system: Aspergillus niger; experiment: Antifungal activity against Aspergillus niger at 50 ug/ml incubated for 48 hrs by agar well diffusion method; type: functional; conditions: read-out: DIZ; method in brief: as §2
[19] = system: Aspergillus niger; experiment: Antifungal activity against Aspergillus niger at 75 ug/ml incubated for 48 hrs by agar well diffusion method; type: functional; conditions: read-out: DIZ; method in brief: as §2
[20] = system: Aspergillus niger; experiment: Antifungal activity against Aspergillus niger at 100 ug/ml incubated for 48 hrs by agar well diffusion method; type: functional; conditions: read-out: DIZ; method in brief: as §2
[21] = system: Candida albicans; experiment: Antifungal activity against Candida albicans at 25 ug/ml incubated for 48 hrs by agar well diffusion method; type: functional; conditions: read-out: DIZ; method in brief: as §2
[22] = system: Candida albicans; experiment: Antifungal activity against Candida albicans at 50 ug/ml incubated for 48 hrs by agar well diffusion method; type: functional; conditions: read-out: DIZ; method in brief: as §2
[23] = system: Candida albicans; experiment: Antifungal activity against Candida albicans at 75 ug/ml incubated for 48 hrs by agar well diffusion method; type: functional; conditions: read-out: DIZ; method in brief: as §2
[24] = system: Candida albicans; experiment: Antifungal activity against Candida albicans at 100 ug/ml incubated for 48 hrs by agar well diffusion method; type: functional; conditions: read-out: DIZ; method in brief: as §2
[25] = system: Fusarium oxysporum; experiment: Antifungal activity against Fusarium oxysporum at 25 ug/ml incubated for 48 hrs by agar well diffusion method; type: functional; conditions: read-out: DIZ; method in brief: as §2
[26] = system: Fusarium oxysporum; experiment: Antifungal activity against Fusarium oxysporum at 50 ug/ml incubated for 48 hrs by agar well diffusion method; type: functional; conditions: read-out: DIZ; method in brief: as §2
[27] = system: Fusarium oxysporum; experiment: Antifungal activity against Fusarium oxysporum at 75 ug/ml incubated for 48 hrs by agar well diffusion method; type: functional; conditions: read-out: DIZ; method in brief: as §2
[28] = system: Fusarium oxysporum; experiment: Antifungal activity against Fusarium oxysporum at 100 ug/ml incubated for 48 hrs by agar well diffusion method; type: functional; conditions: read-out: DIZ; method in brief: as §2
[29] = system: Staphylococcus aureus; experiment: Antibacterial activity against Staphylococcus aureus incubated for 24 hrs by microdilution method; type: functional
[30] = system: Bacillus subtilis; experiment: Antibacterial activity against Bacillus subtilis incubated for 24 hrs by microdilution method; type: functional
[31] = system: Escherichia coli; experiment: Antibacterial activity against Escherichia coli incubated for 24 hrs by microdilution method; type: functional
[32] = system: Klebsiella pneumoniae; experiment: Antibacterial activity against Klebsiella pneumoniae incubated for 24 hrs by microdilution method; type: functional
[33] = system: Aspergillus niger; experiment: Antifungal activity against Aspergillus niger incubated for 48 to 72 hrs by microdilution method; type: functional
Method in brief: (§3)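 Sabouraud agar plates inoculated with fungal suspension at 10⁵ CFU mL⁻¹ plus serially diluted compounds and bavistin reference, both in DMSO. Incubated at 25 °C for 48–72 h. MIC is the lowest concentration completely inhibiting growth. Values are means of three determinations.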

[34] = system: Candida albicans; experiment: Antifungal activity against Candida albicans incubated for 48 to 72 hrs by microdilution method; type: functional; method in brief: as §3
[35] = system: Fusarium oxysporum; experiment: Antifungal activity against Fusarium oxysporum incubated for 48 to 72 hrs by microdilution method; type: functional; method in brief: as §3
[36] = system: Staphylococcus aureus; experiment: Induction of cell membrane damage in Staphylococcus aureus assessed as cell content leakage at MIC by spectrophotometric method; type: functional, organism-based; conditions: TDE = time-dependent effect
Method in brief: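 Log-phase S. aureus inoculated into 0.1% sterile peptone water, with an untreated control, and held at 37 °C for 0, 30, 60 and 120 min. 1 mL of broth centrifuged and supernatant OD read at 260 nm to measure released DNA. Run in triplicate, repeated three times.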

[37] = system: Erythrocyte; experiment: Anti-inflammatory activity in human RBC assessed as inhibition of hypotonic solution-induced hemolysis after 10 mins by spectrophotometric method; type: functional, cell-based
Method in brief: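 Human blood (heparinized) washed with 0.9% saline, packed cells made into a 40% v/v stock in isotonic phosphate buffer (154 mM NaCl, 10 mM sodium phosphate, pH 7.4). Stock RBC mixed with hypotonic buffer (50 mM NaCl, 10 mM phosphate, pH 7.4) plus sample at 20–100 µg mL⁻¹.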

CC(C)(C)OC(=O)N[C@@H](Cc1c[nH]c2ccccc12)C(=O)Oc1ccc2c(=O)c3ccccc3oc2c1
zone of inhibition at 25 µg/mL [1]: 22 mm | zone of inhibition at 50 µg/mL [2]: 29 mm | zone of inhibition at 75 µg/mL [3]: 35 mm | zone of inhibition at 100 µg/mL [4]: 40 mm | zone of inhibition at 25 µg/mL [5]: 23 mm | zone of inhibition at 50 µg/mL [6]: 29 mm | zone of inhibition at 75 µg/mL [7]: 33 mm | zone of inhibition at 100 µg/mL [8]: 39 mm | zone of inhibition at 25 µg/mL [9]: 24 mm | zone of inhibition at 50 µg/mL [10]: 30 mm | zone of inhibition at 75 µg/mL [11]: 37 mm | zone of inhibition at 100 µg/mL [12]: 41 mm | zone of inhibition at 25 µg/mL [13]: 22 mm | zone of inhibition at 50 µg/mL [14]: 29 mm | zone of inhibition at 75 µg/mL [15]: 36 mm | zone of inhibition at 100 µg/mL [16]: 41 mm | zone of inhibition at 25 µg/mL [17]: 24 mm | zone of inhibition at 50 µg/mL [18]: 31 mm | zone of inhibition at 75 µg/mL [19]: 36 mm | zone of inhibition at 100 µg/mL [20]: 44 mm | zone of inhibition at 25 µg/mL [21]: 24 mm | zone of inhibition at 50 µg/mL [22]: 31 mm | zone of inhibition at 75 µg/mL [23]: 37 mm | zone of inhibition at 100 µg/mL [24]: 42 mm | zone of inhibition at 25 µg/mL [25]: 21 mm | zone of inhibition at 50 µg/mL [26]: 30 mm | zone of inhibition at 75 µg/mL [27]: 35 mm | zone of inhibition at 100 µg/mL [28]: 40 mm | MIC [29]: 18 µg/mL (≈ 36.1 µM) | MIC [30]: 17 µg/mL (≈ 34.1 µM) | MIC [31]: 16 µg/mL (≈ 32.1 µM) | MIC [32]: 20 µg/mL (≈ 40.1 µM) | MIC [33]: 20 µg/mL (≈ 40.1 µM) | MIC [34]: 19 µg/mL (≈ 38.1 µM) | MIC [35]: 21 µg/mL (≈ 42.1 µM) | Activity [36]: Tde | IC50 [37]: 24 µg/mL (≈ 48.1 µM)

CC(C)(C)OC(=O)N[C@@H](Cc1ccc(O)cc1)C(=O)Oc1ccc2c(=O)c3ccccc3oc2c1
zone of inhibition at 25 µg/mL [1]: 20 mm | zone of inhibition at 50 µg/mL [2]: 26 mm | zone of inhibition at 75 µg/mL [3]: 32 mm | zone of inhibition at 100 µg/mL [4]: 36 mm | zone of inhibition at 25 µg/mL [5]: 20 mm | zone of inhibition at 50 µg/mL [6]: 28 mm | zone of inhibition at 75 µg/mL [7]: 35 mm | zone of inhibition at 100 µg/mL [8]: 37 mm | zone of inhibition at 25 µg/mL [9]: 20 mm | zone of inhibition at 50 µg/mL [10]: 27 mm | zone of inhibition at 75 µg/mL [11]: 33 mm | zone of inhibition at 100 µg/mL [12]: 36 mm | zone of inhibition at 25 µg/mL [13]: 18 mm | zone of inhibition at 50 µg/mL [14]: 24 mm | zone of inhibition at 75 µg/mL [15]: 30 mm | zone of inhibition at 100 µg/mL [16]: 34 mm | zone of inhibition at 25 µg/mL [17]: 22 mm | zone of inhibition at 50 µg/mL [18]: 30 mm | zone of inhibition at 75 µg/mL [19]: 37 mm | zone of inhibition at 100 µg/mL [20]: 41 mm | zone of inhibition at 25 µg/mL [21]: 20 mm | zone of inhibition at 50 µg/mL [22]: 29 mm | zone of inhibition at 75 µg/mL [23]: 34 mm | zone of inhibition at 100 µg/mL [24]: 37 mm | zone of inhibition at 25 µg/mL [25]: 22 mm | zone of inhibition at 50 µg/mL [26]: 29 mm | zone of inhibition at 75 µg/mL [27]: 36 mm | zone of inhibition at 100 µg/mL [28]: 42 mm | MIC [29]: 21 µg/mL (≈ 44.2 µM) | MIC [30]: 20 µg/mL (≈ 42.1 µM) | MIC [31]: 19 µg/mL (≈ 40 µM) | MIC [32]: 24 µg/mL (≈ 50.5 µM) | MIC [33]: 22 µg/mL (≈ 46.3 µM) | MIC [34]: 24 µg/mL (≈ 50.5 µM) | MIC [35]: 22 µg/mL (≈ 46.3 µM) | Activity [36]: Tde | IC50 [37]: 32 µg/mL (≈ 67.3 µM)
